# Only some compounds are listed: those with a hit (about 5.8% of all), similar ones and a draw of the others.
# KDM4C inh: inhibitors of human demethylase GASC-1 KDM4C; Q9H3R0; GST-KDM4C 2-372, H3K9me3 peptide, LANCE TR-FRET; inhibition, % at 12.5 µM; 96,000 tested, 0.15% active; AID 720574;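 active = mean replicate inhibition above about 25%, with at least 55% of replicates also reaching it, limit read from the data, passing the limit was not always enough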
#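 Test system – GST-tagged GASC-1 (JMJD2C) catalytic fragment, aa 2-372 · Medium – HEPES buffer, pH 7.5, plus ascorbate · Reagent – H3K9me3 peptide with Fe(II)/2OG · Compound – one test concentration per compound · Timing – 30 min reaction, 60 min detection, RT · Technique – TR-FRET with Eu antibody and ULight streptavidin, EDTA stop · Read-out basis – inhibition from TR-FRET ratio decrease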
# Pf Dd2 growth: inhibitors of Plasmodium falciparum Dd2 growth. activity change, % at 10 µM. P. falciparum Dd2 growth, SYBR Green, 72 h; stronger effect = lower value. 94,000 tested, 2.3% active; in the data active = activity change below about -80%
# Tcruzi prolif: inhibitors of T. cruzi proliferation; AID 624255; T. cruzi beta-gal in NIH3T3, GalScreen luminescence, 90 h; inhibition, % at 8.34 µM; 77,000 tested, 5.9% active;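 active = mean inhibition above about 93%, with at least 55% of replicates each passing it, limit read from the data, passing the limit was not always enough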
# IDH1 mut inh: IDH1 R132H (human) inhibition | O75874 | IDH1 R132H reductase, diaphorase/resazurin fluorescence, 60 min | inhibition, % at 10 µM | 70,000 tested, 0.18% active | AID 624101; in the data active = inhibition above about 34%
# Target sequence (O75874 whole entry R132H): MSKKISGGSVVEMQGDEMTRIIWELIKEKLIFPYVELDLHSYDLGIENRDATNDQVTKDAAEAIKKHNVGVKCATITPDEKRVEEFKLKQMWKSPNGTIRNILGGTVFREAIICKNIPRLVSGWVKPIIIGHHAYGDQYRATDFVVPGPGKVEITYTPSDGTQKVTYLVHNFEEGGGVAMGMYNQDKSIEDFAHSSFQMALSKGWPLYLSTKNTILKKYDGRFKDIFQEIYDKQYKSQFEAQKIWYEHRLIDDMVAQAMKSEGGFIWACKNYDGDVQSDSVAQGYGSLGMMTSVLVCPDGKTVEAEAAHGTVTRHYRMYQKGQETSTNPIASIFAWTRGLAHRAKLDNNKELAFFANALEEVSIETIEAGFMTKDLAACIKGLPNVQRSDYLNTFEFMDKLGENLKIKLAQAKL
# A number is an active result; 0 = inactive; - = no result shown.
SMILES,KDM4C inh,Pf Dd2 growth,Tcruzi prolif,IDH1 mut inh
COc1ccccc1-c1cn(CC[C@@H]2CC[C@@H](NC(=O)NC(C)C)[C@H](CO)O2)nn1,0,0,0,0
COc1ccc(C#Cc2cnc3c(c2)C(=O)N([C@H](C)CO)C[C@@H](C)[C@@H](CN(C)C(=O)c2ccccc2F)O3)cc1,0,0,0,0
CN(C)CC(=O)N1[C@@H]2c3ccc(-c4cccc(F)c4)c(=O)n3C[C@@H]2[C@@H](CO)[C@@H]1C(=O)NC1CCC1,0,0,0,-
COc1ccc(S(=O)(=O)N(C)C[C@@H]2OCCCC[C@H](C)Oc3ccc(NS(=O)(=O)c4ccc(Cl)cc4)cc3C(=O)N([C@H](C)CO)C[C@@H]2C)cc1,0,-89.1,-,0
Cc1nnc(SCC(=O)Nc2ccc(F)c(F)c2F)s1,-,-,-,0
O=C(C[C@@H]1C[C@@H]2c3cc(NC(=O)Cc4ccncc4)ccc3O[C@@H]2[C@H](CO)O1)NCc1ccccc1,0,0,0,0
COc1ccc(S(=O)(=O)Nc2ccc3c(c2)C(=O)N([C@@H](C)CO)C[C@@H](C)[C@H](CN(C)C(=O)Nc2ccccc2)OCCCC[C@@H](C)O3)cc1,0,0,111,-
COc1ccc(C#Cc2ccc3c(c2)[C@H]2[C@H](CCN2C(=O)C2CCC2)[C@@H](CO)N3)cc1,0,-86.3,-,-
C[C@@H]1CN([C@H](C)CO)C(=O)c2cc(NC(=O)CCC(F)(F)F)ccc2O[C@@H](C)CCCCO[C@H]1CN(C)C(=O)Nc1ccc(F)cc1,0,0,0,0
O=C(Nc1ccc(F)cc1)N1CCCCN2[C@@H](CO)[C@H](c3ccc(-c4ccncc4)cc3)[C@@H]2C1,0,0,0,-
O=C(C[C@@H]1C=C[C@@H](NC(=O)C2CCC2)[C@H](CO)O1)NC1CCC1,0,-87,-,0
C[C@@H]1CN([C@H](C)CO)C(=O)c2c(c3ccccc3n2C)-c2ccccc2CO[C@@H]1CN(C)C(=O)Nc1cccc(C(F)(F)F)c1,0,-84,-,-
COc1ccc(NC(=O)N(C)C[C@H]2OCc3cnnn3CCCC(=O)N([C@H](C)CO)C[C@H]2C)c(OC)c1,0,0,0,54
C[C@@H]1CN([C@@H](C)CO)C(=O)c2c(c3ccccc3n2C)-c2ccccc2CO[C@@H]1CN(C)S(=O)(=O)c1ccc([N+](=O)[O-])cc1,0,0,-,-
COc1ccc2c3c(n(C)c2c1)[C@H](CO)N(Cc1ccc2c(c1)OCO2)CC31CN(C(=O)c2ccc3c(c2)OCO3)C1,0,-88,-,-
O=C(NCc1ccccn1)c1cc(-c2cccnc2)nc2ccc(Br)cc12,-,-,-,0
O=C(O)c1cc(N(Cc2ccccc2O)Cc2cc(O)ccc2O)ccc1O,-,-,-,41
O=C(CSc1nnnn1-c1ccccc1)Nc1ccc(Oc2ccccc2)cc1,-,-,-,0
CC(C)NC(=O)Nc1ccc2c(c1)CC(=O)N([C@H](C)CO)C[C@H](C)[C@@H](CN(C)Cc1ccc(C(F)(F)F)cc1)O2,0,0,-,0
C[C@@H]1CCCCO[C@@H](CN(C)CC2CCCCC2)[C@H](C)CN([C@H](C)CO)C(=O)c2cc(NC(=O)Nc3cccc4ccccc34)ccc2O1,0,-89,0,0
C[C@@H]1CN([C@@H](C)CO)C(=O)Cc2cc(N(C)C)ccc2O[C@@H]1CN(C)Cc1ccc(Cl)c(Cl)c1,-,0,0,0
N#C[C@H]1[C@@H](c2ccc(C#Cc3ccccc3F)cc2)[C@H](CO)N1C(=O)C1CCCC1,0,0,-,-
CCCC#Cc1ccc2c(c1)O[C@@H](CN(C)S(C)(=O)=O)[C@@H](C)CN([C@H](C)CO)S2(=O)=O,41,0,0,0
CC(C)CC#Cc1ccc2c(c1)O[C@@H](CN(C)C(=O)NC(C)C)[C@@H](C)CN([C@@H](C)CO)S2(=O)=O,0,0,0,0
Cc1ccc(S(=O)(=O)N(C)C[C@H]2OCCCC[C@H](C)Oc3ccc(NC(=O)Nc4ccc5c(c4)OCO5)cc3C(=O)N([C@@H](C)CO)C[C@H]2C)cc1,0,-82,0,0
Cc1ccc(S(=O)(=O)N(C)C[C@H]2OCCCC[C@H](C)Oc3ccc(NC(=O)Nc4ccc5c(c4)OCO5)cc3C(=O)N([C@H](C)CO)C[C@@H]2C)cc1,0,0,-,-
